From PubChem
DNMT1 inh: blocks human DNA methyltransferase DNMT1; P26358; DNMT1 molecular beacon, Hinp1I cleavage, fluorescence; inhibition (reported as % activation of signal), % at 10 µM; 0.83% of 360,000 active; AID 588458; in the data active means inhibition above about 50%
Scp1 inh: blocks human Scp-1 phosphatase activity; inhibition, % at 20 µM; 0.88% of 340,000 active; Q9GZU7; Recombinant Scp1, phosphopeptide, malachite green phosphate absorbance;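 active means inhibition above about 50% at 20 µM, limit read from the data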;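 further: plate controls were DMSO wells with enzyme for no effect and wells lacking enzyme for full effect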
Target sequence (Q9GZU7 76-261 limits assumed): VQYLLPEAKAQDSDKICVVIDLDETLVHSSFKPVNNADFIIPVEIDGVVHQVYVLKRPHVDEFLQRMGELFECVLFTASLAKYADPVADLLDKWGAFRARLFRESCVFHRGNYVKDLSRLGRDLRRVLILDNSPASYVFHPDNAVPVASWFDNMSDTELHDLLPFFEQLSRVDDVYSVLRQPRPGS
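Material – SCP-1 phosphatase catalytic domain, residues 76-261 · Buffer or medium – Acidic Tris acetate buffer with magnesium and detergent · Also added – Phospho 17-mer peptide substrate · Compound – single 20 µM dose, 1% DMSO · Times – 45 min room-temperature reaction, 5 min colour, 30 min stabiliser · Technique – Phosphate-binding colour reagent, absorbance read at 630 nm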
STEP inh: blocks human striatal-enriched tyrosine phosphatase. P54829. 0.25% of 360,000 active. recombinant STEP, OMFP fluorogenic substrate, fluorescence. inhibition, % at 20 µM;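 active means inhibition at 20 µM, scaled per plate between control wells, above about 37%, limit read from the data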;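 further: 0% = DMSO with enzyme and substrate and 100% = substrate only without enzyme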
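System: STEP phosphatase, cell-free reaction; Buffer or medium: Bis-Tris pH 6.0 buffer with DTT, detergent; Incubation: 20 min at room temperature, dark; Measured by: fluorescence, 480/540 nm.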
SUMO1-SIM PPI: SUMO1-SIM interaction modulation | P63165 | SUMO1 binding to a labelled peptide, TR-FRET, 1 h | inhibition, % at 20 µM | 0.33% of 360,000 active; in the data active means inhibition above about 37%
Target sequence (P63165 whole entry, looked up): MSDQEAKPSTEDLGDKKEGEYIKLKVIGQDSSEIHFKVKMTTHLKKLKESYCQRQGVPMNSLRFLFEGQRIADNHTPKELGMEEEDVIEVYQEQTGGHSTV
LMPTP block: blocks human LMPTP phosphatase | recombinant LMPTP-A, OMFP fluorogenic substrate, fluorescence intensity | inhibition, % at 20 µM | P24666 | 0.22% of 360,000 active | AID 651560;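 active means compounds that cut the enzyme signal by at least half of the control window in the single-dose screen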;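 further: plate controls were DMSO wells with enzyme plus substrate for no effect and substrate without enzyme for full effect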
Target sequence (P24666 whole entry, looked up): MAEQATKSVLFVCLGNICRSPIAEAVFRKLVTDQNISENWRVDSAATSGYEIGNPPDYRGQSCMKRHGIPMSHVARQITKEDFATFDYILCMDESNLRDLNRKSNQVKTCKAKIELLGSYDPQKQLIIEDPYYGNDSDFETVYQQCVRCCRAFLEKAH
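Test system: LMPTP-A, protein tyrosine phosphatase of low molecular weight; Input: 0.625 nM enzyme; Incubation: 50 min dark incubation at room temperature; Signal: endpoint fluorescence intensity from OMFP dephosphorylation; Read-out basis: % inhibition versus control wells.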
Starred values were filed as active, the others as inactive. In the library only some 1.8% were active in any assay of this set; here they are far more common.

What do the screens show for `O=C(O)C1Nc2ccc(Br)cc2C2C=CCC12` (configuration not stated)?
DNMT1 inh: 93.1*; Scp1 inh: 69.2*; STEP inh: 94.5*; SUMO1-SIM PPI: 94.1*; LMPTP block: 83.7*

Results for CCc1ccc(C(O)c2ncc(-c3ccc4ccccc4c3)[nH]2)cc1 (configuration not stated) ?
DNMT1 inh: 60.7*; STEP inh: -2.4; SUMO1-SIM PPI: -3.8; LMPTP block: 0.0

Results for O=C(C=P(c1ccccc1)(c1ccccc1)c1ccccc1)c1ccccc1-c1ccccc1C(=O)C=P(c1ccccc1)(c1ccccc1)c1ccccc1 ?
DNMT1 inh: 7.9; Scp1 inh: 35.7; STEP inh: 7.2; SUMO1-SIM PPI: -39.2; LMPTP block: 58.6*

How did O=S(=O)(c1ccccc1)c1nnn2c1nc(NC1CCN(Cc3ccccc3)CC1)c1ccccc12 do in these assays?
DNMT1 inh: -1.1; Scp1 inh: -0.3; STEP inh: 7.1; SUMO1-SIM PPI: -65.5; LMPTP block: 65.5*

Results for CCOC(=O)[C@H]1[C@H]2COc3ccc(C)cc3[C@@H]2N2C(=O)c3cc(Br)ccc3NC(=O)[C@@]12C ?
DNMT1 inh: -9.2; Scp1 inh: -8.6; STEP inh: 1.0; SUMO1-SIM PPI: 4.3; LMPTP block: 3.2

How did CCCc1cc(=O)[nH]c(SCC(=O)N2CC3(C)CC2CC(C)(C)C3)n1 (configuration not stated) do in these assays?
DNMT1 inh: 1.9; Scp1 inh: -5.7; STEP inh: -0.1; SUMO1-SIM PPI: 5.8; LMPTP block: -1.5

Results for COc1ccc(CNc2nc(NCc3ccc(OC)cc3)c3[nH]cnc3n2)cc1 ?
DNMT1 inh: 3.8; Scp1 inh: 12.2; STEP inh: -1.1; SUMO1-SIM PPI: 2.6; LMPTP block: 77.5*

How did CCOC(=O)c1ccccc1NC(=O)CN1CCC(n2nnc3cc(C(F)(F)F)ccc32)CC1 do in these assays?
DNMT1 inh: 4.7; Scp1 inh: 1.3; STEP inh: 1.8; SUMO1-SIM PPI: 60.8*; LMPTP block: 2.1

What do the screens show for `Cc1csc(NC(=O)c2cccs2)n1`?
DNMT1 inh: 1.1; Scp1 inh: -7.4; STEP inh: 1.5; SUMO1-SIM PPI: -1.6; LMPTP block: -0.2

How did COC(=O)[C@]12CCCCC=C1N(CCc1ccc(OC)c(OC)c1)C(=O)[C@H](CC(=O)NCc1ccc(C)o1)C2 do in these assays?
SUMO1-SIM PPI: -0.5; LMPTP block: 0.4

What do the screens show for `O=C(O)CN=CC1=C(O)CC(c2ccccc2)CC1=O` (configuration not stated)?
DNMT1 inh: -0.7; Scp1 inh: -3.7; STEP inh: -0.8; SUMO1-SIM PPI: -10.0; LMPTP block: -0.5

Results for Cc1ccc(S(=O)(=O)/N=C2\C=C(Nc3ccc(O)cc3)C(=O)c3ccccc32)cc1 ?
DNMT1 inh: 52.7*; Scp1 inh: -10.2; STEP inh: 4.2; SUMO1-SIM PPI: 12.1; LMPTP block: 9.2

How did CCc1ccc(NC(=O)CCc2nc3sc4c(c3c(=O)[nH]2)CCCC4)cc1 do in these assays?
DNMT1 inh: 20.9; Scp1 inh: 7.0; STEP inh: 0.8; SUMO1-SIM PPI: -1.6; LMPTP block: 2.3

How did Cc1ccc(N(Cc2ccccc2)C(=O)CSC(C)C(=O)Nc2cc(C)on2)cc1 (configuration not stated) do in these assays?
DNMT1 inh: 3.4; STEP inh: -0.6; SUMO1-SIM PPI: -9.0; LMPTP block: -4.0

What do the screens show for `O=C(/C=C/c1ccc(Br)cc1)NC(=O)c1ccccc1O`?
DNMT1 inh: -0.4; Scp1 inh: 58.6*; STEP inh: 12.8; SUMO1-SIM PPI: 20.7; LMPTP block: 56.5*

What do the screens show for `CCc1nc(N)nc(N)c1-c1ccc(Cl)cc1`?
DNMT1 inh: 0.7; Scp1 inh: -0.7; STEP inh: -0.3; SUMO1-SIM PPI: 7.6; LMPTP block: 55.8*

Results for COc1ccc(C2CC(=O)c3cc(OC)c(OC)cc32)cc1OC (configuration not stated) ?
DNMT1 inh: 0.2; Scp1 inh: -5.1; STEP inh: -1.8; SUMO1-SIM PPI: -0.7; LMPTP block: -0.8

How did Cc1cc(Cl)ccc1NC(=O)COC(=O)c1c(C)noc1C do in these assays?
DNMT1 inh: -1.1; Scp1 inh: -2.7; STEP inh: 0.3; SUMO1-SIM PPI: -2.7; LMPTP block: 0.9

How did Cn1c2ccccc2c2cc(/C=N/NC(=O)c3cc(O)ccc3O)ccc21 do in these assays?
DNMT1 inh: 46.2; Scp1 inh: 58.8*; STEP inh: 34.1; SUMO1-SIM PPI: 33.6; LMPTP block: 43.3

What do the screens show for `COc1ccc(NC(=O)c2cc3ccccc3cc2OC)cc1`?
DNMT1 inh: -16.1; Scp1 inh: -13.9; STEP inh: -1.2; SUMO1-SIM PPI: -9.0; LMPTP block: 1.3

Results for COC(=O)c1ccccc1NC1=C/C(=N\S(=O)(=O)c2ccc(C(=O)O)cc2)c2ccccc2C1=O ?
DNMT1 inh: 80.8*; Scp1 inh: 12.4; STEP inh: 25.1; SUMO1-SIM PPI: 102.8*; LMPTP block: 1.5

How did Oc1cc(O)c(CN2CCOCC2)cc1CN1CCOCC1 do in these assays?
DNMT1 inh: 1.8; Scp1 inh: 0.0; STEP inh: -3.5; SUMO1-SIM PPI: 5.3; LMPTP block: -0.6

How did COc1ccc(S(=O)(=O)NCc2cccs2)cc1 do in these assays?
DNMT1 inh: 16.0; Scp1 inh: 58.9*; STEP inh: 55.1*; SUMO1-SIM PPI: -2.7; LMPTP block: 10.7

Results for CCC(=O)C1CCCN(C(=O)c2ccc(OC)c(OC3CCN(C(C)=O)CC3)c2)C1 (configuration not stated) ?
DNMT1 inh: 1.9; Scp1 inh: -6.9; STEP inh: -2.5; SUMO1-SIM PPI: 42.9*; LMPTP block: -1.4

How did CCN1C(c2ccccc2)=C(c2ccccc2)S/C1=C\C=C1/SC(=S)N(C)C1=O do in these assays?
DNMT1 inh: 4.8; Scp1 inh: -5.6; STEP inh: 9.7; SUMO1-SIM PPI: 4.5; LMPTP block: 10.4

What do the screens show for `COc1cc(/C=N/NC(=O)c2cc(-c3ccco3)nc3ccccc23)cc(OC)c1O`?
DNMT1 inh: -10.8; Scp1 inh: 7.7; STEP inh: 0.1; SUMO1-SIM PPI: -7.5; LMPTP block: 5.5

Results for Cn1ncc(Cl)c1C(=O)Nc1cccc(Cl)c1 ?
DNMT1 inh: -9.3; Scp1 inh: -9.5; STEP inh: 2.4; SUMO1-SIM PPI: -2.3; LMPTP block: -1.3

Results for CCOC(=O)C1=C(C)c2ccccc2N(C(=O)OC)C1(C)C(=O)OCC (configuration not stated) ?
DNMT1 inh: 11.9; Scp1 inh: 98.2*; STEP inh: 1.5; SUMO1-SIM PPI: 2.5; LMPTP block: 0.6

What do the screens show for `Cc1nc2ccc(C(=O)N/N=C/c3cc([N+](=O)[O-])ccc3O)cc2[nH]1`?
DNMT1 inh: 2.5; Scp1 inh: 37.9; STEP inh: 48.8*; SUMO1-SIM PPI: -7.6; LMPTP block: 17.1
